Measurements of several laboratories.
Each line is one published result; the experiments were not run side by side.
Target: Mitogen-activated protein kinase kinase kinase 15 (MAP3K15, Homo sapiens, UniProt Q6ZN16)
Residues used in one study (Q6ZN16 1-1313): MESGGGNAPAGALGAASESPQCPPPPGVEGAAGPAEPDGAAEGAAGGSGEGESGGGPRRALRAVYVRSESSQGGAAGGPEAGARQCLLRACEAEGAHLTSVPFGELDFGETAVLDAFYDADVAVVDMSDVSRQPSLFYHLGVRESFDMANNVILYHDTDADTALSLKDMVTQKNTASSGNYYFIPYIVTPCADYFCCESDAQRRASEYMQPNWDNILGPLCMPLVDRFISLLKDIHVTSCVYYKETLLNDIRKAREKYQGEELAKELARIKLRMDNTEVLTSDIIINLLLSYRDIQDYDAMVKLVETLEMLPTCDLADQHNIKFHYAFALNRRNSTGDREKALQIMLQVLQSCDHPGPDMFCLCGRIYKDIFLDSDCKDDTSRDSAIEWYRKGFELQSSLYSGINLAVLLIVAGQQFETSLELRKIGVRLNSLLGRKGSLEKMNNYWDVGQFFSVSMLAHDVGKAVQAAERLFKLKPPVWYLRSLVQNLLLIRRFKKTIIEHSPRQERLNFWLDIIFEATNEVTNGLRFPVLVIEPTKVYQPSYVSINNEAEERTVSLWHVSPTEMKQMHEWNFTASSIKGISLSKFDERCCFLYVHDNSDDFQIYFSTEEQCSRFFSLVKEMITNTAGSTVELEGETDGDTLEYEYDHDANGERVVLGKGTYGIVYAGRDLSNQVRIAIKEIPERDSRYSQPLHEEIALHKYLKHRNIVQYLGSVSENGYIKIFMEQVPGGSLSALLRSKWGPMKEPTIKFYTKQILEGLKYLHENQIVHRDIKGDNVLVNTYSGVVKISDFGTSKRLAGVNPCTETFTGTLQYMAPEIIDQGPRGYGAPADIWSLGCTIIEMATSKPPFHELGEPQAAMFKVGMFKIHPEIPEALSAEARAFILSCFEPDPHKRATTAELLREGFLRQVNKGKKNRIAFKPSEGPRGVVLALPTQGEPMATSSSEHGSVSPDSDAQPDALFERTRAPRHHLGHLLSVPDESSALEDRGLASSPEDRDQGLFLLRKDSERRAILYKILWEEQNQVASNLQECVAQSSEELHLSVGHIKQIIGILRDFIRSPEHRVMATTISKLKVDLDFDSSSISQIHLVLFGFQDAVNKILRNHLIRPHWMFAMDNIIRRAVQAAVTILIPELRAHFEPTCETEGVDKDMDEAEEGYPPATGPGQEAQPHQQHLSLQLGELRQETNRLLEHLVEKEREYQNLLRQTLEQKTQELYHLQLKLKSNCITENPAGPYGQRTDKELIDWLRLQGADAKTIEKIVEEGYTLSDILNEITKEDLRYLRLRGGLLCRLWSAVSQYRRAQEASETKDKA

SMILES	read-out	technique	tested at	remaining binding
c1cncc(-c2cccc(Nc3nccc(NC4CCCCC4)n3)c2)c1	binding	competition with immobilised ligand	10 µM	77%
Nc1cnc(N2CCc3cc(S(=O)(=O)Nc4c(F)cc(Cl)cc4F)cc(N4CCCC4=O)c32)nc1	cell-free assay	competition with immobilised ligand	1 µM	100%
F[C@@H]1CCN(c2nccc(-c3cnn4ncccc34)n2)C1	binding		1 µM	100%
O=C(NCC1CCOCC1)c1n[nH]cc1NC(=O)c1c(F)cccc1F	binding	competition with immobilised ligand	1 µM	72%
C[C@@]1(Cc2ccc(C#N)cc2)C(=O)N(c2cc(Cl)cc(Cl)c2)c2ncc(C(=O)NC3(c4nc(C5CCC5)no4)CC3)n21	cell-free assay	competition with immobilised ligand	1 µM	81%
O=C(c1ccc(Nc2ncc(Cl)c(-c3ccc(Cl)s3)n2)cc1)N1CCC(N2CCCC2)CC1	binding	competition with immobilised ligand	1 µM	52%
COc1ccc2c(c1)O[C@@H](c1ccc(OC)c(OC)c1)C[C@H]2NC(=O)C1(c2ccc3c(c2)OC(F)(F)O3)CC1	cell-free assay	competition with immobilised ligand	1 µM	88%
CNC(=O)[C@@H]1CC[C@@H](n2c(-c3ccc4cnccc4c3)nc3ccc(C(=O)NCc4cccc(C(N)=O)c4)cc32)C1	binding	competition with immobilised ligand	1 µM	99%
CN(C)c1nccc(-c2cnc3ncccn23)n1	binding		1 µM	100%
O=C(O)c1cc(-c2ccc(C3CCNCC3)cc2)c2ccc(-c3ccc(C(F)(F)F)cc3)cc2c1	cell-free assay	competition with immobilised ligand	1 µM	99%
N[C@@H]1CCN(c2nccc(-c3cnn4ncccc34)n2)C1	binding		1 µM	92%
O=C(NCCCN1CCOCC1)c1ccc(Nc2ncc(Cl)c(-c3ccc(Cl)s3)n2)cc1	binding	competition with immobilised ligand	1 µM	68%
CCCCN(CCCC)C(=O)CN1C[C@@H](c2cc(OC)c3c(c2)OCO3)[C@H](C(=O)O)[C@H]1CC(C)(C)CCC	cell-free assay	competition with immobilised ligand	1 µM	99%
Nc1ncc2c(n1)-c1c([nH]c3ccc(C#CC4CC4)cc13)CCCC2	binding	competition with immobilised ligand	1 µM	73%
Cn1nc(C(F)(F)F)cc1-c1cnc(N2CCc3cc(S(=O)(=O)Nc4c(F)cc(Cl)cc4F)cc(N4CCCC4=O)c32)nc1	cell-free assay	competition with immobilised ligand	1 µM	81%
CN(c1nccc(-c2cnn3ncccc23)n1)C1CC1	binding		1 µM	100%
C=CC(=O)N1CCC(C(=O)NCC(=O)N2CCN(c3nc(-c4cnc(N)nc4C(F)F)nc(N4CCOCC4)n3)CC2)CC1	binding	competition with immobilised ligand	1 µM	100%
C[C@@H]1CCN(c2nccc(-c3cnn4ncccc34)n2)C1	binding		1 µM	100%
CCN1CCN(Cc2ccc(C(=O)Nc3ccc(C)c(Oc4ccc5c(c4)CC(=O)N5)c3)cc2C(F)(F)F)CC1	binding	competition with immobilised ligand	1 µM	100%
O=C(c1ccc(Nc2ncc(Cl)c(-c3cc4ccccc4s3)n2)cc1)N1CCC(N2CCCC2)CC1	binding	competition with immobilised ligand	1 µM	55%
c1cnn2ncc(-c3ccnc(N4CCC45COC5)n3)c2c1	binding		1 µM	68%
